ChEMBL document CHEMBL1649230, “Aryl rhodanines specifically inhibit staphylococcal and enterococcal biofilm formation” (Antimicrob Agents Chemother, 2009)
Converted amounts (≈) assume the structure as drawn.

System: Staphylococcus aureus
Experiment: Antimicrobial activity against Staphylococcus aureus ATCC 35556 by M7-A7 method
Format: functional
In short: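 Planktonic MIC by CLSI M7-A7 broth microdilution. Twofold compound dilutions made in DMSO at 50× final concentration and added to plates before inoculation; 2% DMSO final.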

## O=C(N[C@H](CO)[C@H](O)c1ccc([N+](=O)[O-])cc1)C(Cl)Cl [CHLORAMPHENICOL]
  MIC: 1 µg/mL (≈ 3.09 µM)
